Laboratory results from PMC7059553 (Science translational medicine, 2018).
Like-named read-outs stand apart in the source and are kept apart here.

Tests used:
[1] = system: primary human fibroblasts, primary keratinocytes, CCD841 colon epithelial cells; assay type: cell-based
[2] = Liver microsome stability; assay type: in vitro ADME
TXNRD1 [3] = biological target: T1, TXNRD1 (Rattus norvegicus, UniProt O89049); assay: Reversibility of TXNRD1 inhibition; assay type: biochemical
T1 sequence (O89049 1-499): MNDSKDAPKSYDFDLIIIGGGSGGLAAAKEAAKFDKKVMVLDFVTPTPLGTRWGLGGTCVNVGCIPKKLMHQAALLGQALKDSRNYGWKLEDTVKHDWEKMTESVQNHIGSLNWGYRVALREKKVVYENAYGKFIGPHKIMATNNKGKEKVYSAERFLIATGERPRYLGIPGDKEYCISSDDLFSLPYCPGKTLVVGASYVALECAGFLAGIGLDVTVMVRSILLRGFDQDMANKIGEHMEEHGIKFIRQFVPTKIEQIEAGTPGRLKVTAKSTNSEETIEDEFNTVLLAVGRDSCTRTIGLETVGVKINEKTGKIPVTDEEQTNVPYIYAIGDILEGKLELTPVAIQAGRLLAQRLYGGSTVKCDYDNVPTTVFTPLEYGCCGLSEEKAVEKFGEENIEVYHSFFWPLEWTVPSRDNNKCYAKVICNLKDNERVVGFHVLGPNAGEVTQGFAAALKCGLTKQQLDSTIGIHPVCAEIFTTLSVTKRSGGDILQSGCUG

SCID mice = assay: Single dose escalation toxicity study; settings: mouse, in vivo, iv
[4] = system: PyMT-MMTV mice mammary tumors; assay: PyMT-MMTV tumor low frequency dosing study; assay type: in vivo; settings: for tumor growth in PyMT-MMTV mice: three weeks; for tumor volumes compared to vehicle controls: mice surviving 20–22 days, p<0.05
[5] = system: cellular TXNRD activity in FaDu cells; assay: Cellular TXNRD activity, insulin-endpoint assay; assay type: cell-based, human; settings: 3 hours of compound exposure
HCT116 cells [6] = assay: Cytotoxicity in HCT116 subclones with altered p53 status or BCL-2 overexpression; assay type: cell-based, human; settings: subclones of HCT116 cells
[7] = system: JNK and p38 phosphorylation in FaDu cells; assay: Western blot of JNK and p38 phosphorylation; assay type: cell-based, human; settings: FaDu cells treated for 6 hours
FaDu cells [8] = assay: Cellular GSH concentrations; assay type: cell-based, human; settings: 6 hours at 10×IC50
GPX1 = biological target: T2, GPX1 (Homo sapiens, UniProt P07203); assay: GPX1 inhibition; assay type: biochemical
T2 sequence (P07203 1-203): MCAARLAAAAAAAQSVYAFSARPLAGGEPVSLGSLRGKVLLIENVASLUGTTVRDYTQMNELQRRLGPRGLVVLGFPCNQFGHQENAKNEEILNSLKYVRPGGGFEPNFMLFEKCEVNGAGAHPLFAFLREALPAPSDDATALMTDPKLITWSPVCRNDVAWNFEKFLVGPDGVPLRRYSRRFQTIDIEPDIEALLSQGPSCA

[9] = system: MDA-MB-231 xenografts in athymic mice; assay: MDA-MB-231 orthotopic xenograft efficacy study; assay type: in vivo; settings: for MDA-MB-231 xenograft tumor growth: 22 days, p<0.0001 vs vehicle
[10] = system: human TXNRD1 versus human TXNRD2; assay: Inhibition of human TXNRD1 versus human TXNRD2 with DTNB as substrate; assay type: biochemical; settings: human recombinant enzymes
In short: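 Human recombinant TXNRD1 and TXNRD2 were assayed with DTNB as substrate, with activity read by absorbance change. TXNRD1 buffer was 50 mM Tris pH 7.5, 2 mM EDTA and 0.1 mg/mL BSA. Compounds were in DMSO. Results were normalized to DMSO and no-enzyme controls. Triplicates, mean ± SEM.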

TXNRD1 [11] = biological target: T1, TXNRD1; assay: SecTRAP activity; assay type: biochemical
TXNRD1 [12] = biological target: T1, TXNRD1; assay type: binding
[13] = system: FaDu cell xenografts in SCID mice; assay: [18F]-FDG PET study of FaDu xenografts; assay type: in vivo, mouse; settings: 5 mg/kg i.p. once daily
In short: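 Male SCID mice carried FaDu xenografts (1×10^6 cells); baseline scan at day 11, with food removed. Isoflurane anaesthesia on a 37 °C pad. [18F]-FDG i.v., 60-min 3D acquisition. Treatment was i.p. once daily (n=8) or vehicle (n=9), rescanned on day 3. SUVmean was taken over ROIs ≥1.8×10^5 Bq/mL, and day 3 was compared with day 0 by paired t-test.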

FaDu cells [14] = assay: Cellular H2O2 production, Amplex red assay; assay type: cell-based, human
In short: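 FaDu cells were grown at 37 °C, 5% CO2 in medium with 10% FBS, 2 mM L-glutamine and 100 μg/mL penicillin/streptomycin. Tests used medium with 10% FBS plus 25 nM sodium selenite. Compound was given in DMSO (0.01% final) across a concentration range or over a time course. H2O2 was read by Amplex red. Runs were in triplicate, shown as mean ± SEM.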

[15] = system: FaDu cell xenografts in SCID mice; assay: Repeated dose study in FaDu xenograft-bearing mice; assay type: in vivo; settings: twice a day i.v., 10 mg/kg TRi-1, 15 mg/kg TRi-2 or 10 mg/kg auranofin; for FaDu xenograft tumor growth: four days
HCT116 cells [16] = assay: Mitochondrial respiration, Seahorse assay; assay type: cell-based, human
FaDu cells [17] = assay type: cell-based, human
[18] = system: A549 lung carcinoma cells and MEFs; assay type: cell-based, human, mouse; settings: for sensitivity of MEFs with the Txnrd1 gene deleted: Txnrd1 -/- vs Txnrd1 fl/fl MEFs
FaDu cells [19] = assay: Cytotoxicity towards FaDu cells, 72 hours; assay type: cell-based, human; settings: 72 hours of incubation
In short: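 Viability of FaDu cells after 72 h with test compound, in medium with 10% FBS and 25 nM sodium selenite, at 37 °C and 5% CO2. DMSO vehicle at 0.01% final. Run in triplicate and reported as mean ± SEM.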

FaDu cells [20] = assay type: cell-based, human; remark: listed apart in the source
human cancer cell lines = assay type: cell-based
NCI-60 cell panel = settings: read-out: average growth inhibition to 50% (GI50); average over NCI-60 cell panel, screened previously; ref https://dtp.cancer.gov, NSC351105 (TRi-2) and NSC321521 (auranofin); cited from earlier work
[21] = i.p. twice a week, TRi-1 5 mg/kg, auranofin 10 mg/kg
[22] = HCT116 cells, 30-minute or 5-hour exposure

Compound	potency against non-cancerous cells compared to cancer cell lines [1]	metabolism in liver microsomes [2]	tumor growth in PyMT-MMTV mice [4, 21]	tumor volumes compared to vehicle controls [4]	resistance upon altered p53 status or BCL-2 overexpression (HCT116 cells [6])	JNK and p38 phosphorylation [7]	effect on cellular GSH concentrations (FaDu cells [8])	less efficient in inhibiting GPX1 than TXNRD1 (GPX1)	thermal stability of NADPH-reduced TXNRD1 upon incubation with compound (TXNRD1 [12])	cellular H2O2 production (FaDu cells [14])	toxicity and mouse weight in repeated dose study [15]	FaDu xenograft tumor growth [15]	ATP-coupled basal respiration (HCT116 cells [16]; [22])	effect of GSH depletion with BSO on cytotoxicity (FaDu cells [17])	cytotoxicity towards MEF cells versus A549 cells [18]	sensitivity of MEFs with the Txnrd1 gene deleted [18]	also measured
COc1ccc([N+](=O)[O-])c(S(=O)(=O)c2ccc(Cl)cc2)n1 [TRi-1]	reduced potency	rather rapid metabolism	impaired tumor growth	significantly smaller compared to the vehicle controls	no apparent resistance	efficiently activated JNK and p38 phosphorylation	no effect on cellular GSH concentrations	over 1000 fold	stability was increased	increased cellular H2O2 production	no signs of overt toxicity or changes in mouse weight	decreased tumor growth compared to vehicle controls within four days	lacked effects on basal respiration	enhanced the cytotoxicity	preferentially toxic towards the A549 cells	additional resistance	mode of TXNRD1 inhibition (TXNRD1 [3]; with or without NADPH, before and after desalting): irreversibly inhibit TXNRD1 in an NADPH-dependent manner; highest administrable dose tolerated without overt signs of toxicity (SCID mice): 10 mg/kg; inhibition of cellular TXNRD activity [5]: equal or greater potency compared to that of auranofin; MDA-MB-231 xenograft tumor growth ([9]; 10 mg/kg i.p.): significantly decreased compared to the vehicle controls; complete tumor regression ([9]; 10 mg/kg i.p., n=12): one tumor in the TRi-1 i.p. group completely regressing; systemic toxicity in MDA-MB-231 xenograft study ([9]; 10 mg/kg i.v. or i.p.): no signs of overt systemic toxicity; MDA-MB-231 xenograft tumor growth ([9]; 10 mg/kg i.v.): significantly decreased compared to the vehicle controls; specificity for TXNRD1 compared to inhibition of TXNRD2 [10]: 5- to 10 fold; SecTRAP formation (NADPH-dependent redox cycling with juglone) (TXNRD1 [11]; after inhibition of normal TXNRD1 activity and desalting): maintained substantial NADPH-dependent redox cycling with juglone; activated caspase-3 staining in excised xenografts ([13]; between days three and four): increased staining for activated caspase-3; [18F]-FDG uptake in viable parts of the tumors ([13]; day 3 vs day 0): markedly decreased; maximal respiratory capacity (HCT116 cells [16]; [22]): little effect on maximal respiratory capacity
COc1cccc(S(=O)(=O)c2ccc(Cl)cc2)n1 [TRi-62]																	cytotoxicity towards FaDu cells (FaDu cells [19]): loss of cytotoxicity
CC(=O)OC[C@H]1O[C@@H]([S-])[C@H](OC(C)=O)[C@@H](OC(C)=O)[C@@H]1OC(C)=O.CCP(CC)CC.[Au+] [auranofin, reference compound]	only displayed lower potency against the CDD841 cells	rather rapid metabolism	impaired tumor growth	significantly smaller compared to the vehicle controls	no apparent resistance	did not activate JNK and p38 phosphorylation as robustly	lowered GSH	over 1000 fold	not with TRi-2 or auranofin	increased cellular H2O2 production	no signs of overt toxicity or changes in mouse weight	decreased tumor growth compared to vehicle controls within four days	deteriorated ATP-coupled respiration	enhanced the cytotoxicity	similarly cytotoxic towards these two cell types	minimally affected	cytotoxicity in colony-forming assay (FaDu cells [20]): more cytotoxic than TRi-1; mode of TXNRD1 inhibition (TXNRD1 [3]): irreversibly inhibit TXNRD1 in an NADPH-dependent manner; survival during observation [4, 21]: two mice in the auranofin group had to be sacrificed due to poor health; GPX1 inhibition (GPX1; preincubated with GPX1 in the absence of GSH, high concentrations): moderate inhibition; TXNRD1 versus TXNRD2 inhibition profile [10]: pan-TXNRD inhibitor; cytotoxic potency, side-by-side comparison (human cancer cell lines): on average more potent than TRi-1; SecTRAP formation (NADPH-dependent redox cycling with juglone) (TXNRD1 [11]): maintained substantial NADPH-dependent redox cycling with juglone; GI50 (NCI-60 cell panel): 760 nM; maximal respiratory capacity (HCT116 cells [16]): impaired maximal respiratory capacity
